Screening data: PubChem, several laboratories
Shown are actives, neighbours in structure and some others; about 4.8% of the full set was active somewhere.
NALP3 yeast inh: NALP3 inhibition in yeast | Yeast reconstituted NLRP3/ASC/caspase-1, beta-gal luminescence, 24 h | inhibition, % at 10 µM | 330,000 compounds, 0.39% hits | AID 2825;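 active = inhibition of 50% or more; inactive = inhibition below 50%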;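 also: plate controls were induced DMSO wells for no effect and uninduced yeast grown without galactose for full effect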
NALP1 inh: blocks the NALP1 inflammasome reconstituted in yeast. S. cerevisiae NALP1/ASC/caspase-1 growth, X-gal OD620, 72 h. inhibition, % at 10 µM. 280,000 compounds, 0.61% hits. AID 2071; in the data active = inhibition mostly above about 24%, no sharp cut-off; inactive = mostly below about 32%
Calb FLC: C. albicans growth modulation with fluconazole; C. albicans CaCi-2 + fluconazole, Alamar Blue growth, 48 h; growth inhibition, % (concentration not given with the values); 300,000 compounds, 0.57% hits;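 active = growth inhibition above about 58% in most replicates, limit read from the data, passing the limit was not always enough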;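 also: all wells also contain fluconazole at 8 µg/ml as a sub-toxic cotreatment; 0% = median of DMSO wells and 100% = median of geldanamycin control wells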
UCH37 DUB inh: blocks the human deubiquitinase UCH37 | Q9Y5K5 | purified proteasome/UCH37, Ub-AMC cleavage fluorescence | inhibition, % (test concentration not listed) | 330,000 compounds, 0.33% hits | AID 588478;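 active = mean inhibition over replicate wells above about 20%, limit read from the data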;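 also: 0% = compound-free wells with enzyme and 100% = wells lacking proteasome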
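System: Proteasome-associated human UCH37 deubiquitinase; Input: 0.15 nM proteasome in added enzyme buffer; Also added: Ub-AMC substrate from 1 µM stock; Incubation: 30 min compound-proteasome preincubation then 25 min substrate reaction, room temperature; Detection: fluorescence, ex 355 nm, em 460 nm; Read-out: % inhibition of Ub-AMC cleavage fluorescence; Benchmarks: no-proteasome and no-compound wells.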
ATG4B inhibitor: blocks human ATG4B protease cleavage of LC3 substrate; Q9Y4P1; ATG4B cleavage of LC3-PLA2, NBD-HPC fluorescence, 1 h; inhibition, % at 8.33 µM; 340,000 compounds, 0.51% hits; AID 504462; in the data active = inhibition above about 40%
Target sequence (Q9Y4P1 whole entry, looked up): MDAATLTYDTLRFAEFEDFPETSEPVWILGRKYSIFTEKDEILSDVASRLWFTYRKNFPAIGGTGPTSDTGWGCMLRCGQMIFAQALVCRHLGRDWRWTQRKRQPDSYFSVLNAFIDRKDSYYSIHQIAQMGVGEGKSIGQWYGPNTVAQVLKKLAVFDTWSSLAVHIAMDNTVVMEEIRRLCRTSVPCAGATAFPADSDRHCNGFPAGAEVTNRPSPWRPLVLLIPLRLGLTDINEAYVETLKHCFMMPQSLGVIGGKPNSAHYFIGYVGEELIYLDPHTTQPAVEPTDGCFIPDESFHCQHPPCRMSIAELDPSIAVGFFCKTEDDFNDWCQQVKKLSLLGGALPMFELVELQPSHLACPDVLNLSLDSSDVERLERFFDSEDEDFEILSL
ALR inh: inhibitors of human sulfhydryl oxidase ALR; inhibition, % (test concentration not listed); 290,000 compounds, 3.8% hits; purified ALR, DTT oxidation, H2O2 HRP-luminol luminescence;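 active = mean replicate inhibition above about 79%, with every replicate also reaching it, limit read from the data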
Target sequence (P55789 whole entry, looked up): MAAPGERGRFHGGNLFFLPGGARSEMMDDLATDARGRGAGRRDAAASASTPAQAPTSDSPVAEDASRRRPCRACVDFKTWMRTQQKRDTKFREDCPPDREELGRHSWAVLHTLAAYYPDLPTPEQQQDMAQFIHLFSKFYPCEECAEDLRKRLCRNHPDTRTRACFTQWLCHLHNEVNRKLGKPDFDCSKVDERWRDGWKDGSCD
* hit, by the source's call.

For O=C(O)C1CCN(C(=O)CSc2nc3ccccc3s2)CC1 the results were NALP3 yeast inh -9, NALP1 inh -1, Calb FLC 9, UCH37 DUB inh 2, ATG4B inhibitor 6 and ALR inh 8.
`Cc1csc(NC(=O)c2ccc(COc3ccccc3)o2)n1` gave NALP3 yeast inh 31, NALP1 inh 43*, Calb FLC 3, UCH37 DUB inh 4, ATG4B inhibitor -1 and ALR inh 1.
For CCOc1ccc(Cl)cc1S(=O)(=O)n1cnc2cc(C)c(C)cc21 the results were NALP3 yeast inh 19, NALP1 inh 41*, Calb FLC 24, UCH37 DUB inh 1, ATG4B inhibitor -15 and ALR inh 4.
Screening CC(C)(C)c1cc[n+](-c2[nH]c(=O)sc2C=N/N=C(\[O-])c2cccnc2)cc1 returned UCH37 DUB inh 21*.
`CCn1c2ccccc2c2cc(NC(C)=O)ccc21` gave NALP3 yeast inh 30, NALP1 inh -4, Calb FLC 19, UCH37 DUB inh 1, ATG4B inhibitor -9 and ALR inh 1.
Screening Cc1ccc(S(=O)(=O)Nc2ccc(N(C)C)cc2)cc1 returned NALP3 yeast inh 30, NALP1 inh 16, Calb FLC -5, UCH37 DUB inh 7, ATG4B inhibitor 0 and ALR inh 99*.
For COc1ccc2c(c1)Sc1ccccc1N2CCN(C)C the results were NALP3 yeast inh 14, NALP1 inh 19, Calb FLC -20, UCH37 DUB inh 2, ATG4B inhibitor -9 and ALR inh 98*.
COc1cccc(-n2ccnc2SCC(=O)Nc2ccccc2)c1 was read as NALP3 yeast inh 26, NALP1 inh 15, Calb FLC 1, UCH37 DUB inh 6, ATG4B inhibitor -6 and ALR inh 41.
COc1cc(NC2c3ccccc3C(=O)N2c2cc(C)ccn2)cc(OC)c1OC (stereo not given) was read as NALP3 yeast inh 1, NALP1 inh 1, Calb FLC -2, UCH37 DUB inh 3, ATG4B inhibitor -7 and ALR inh 95*.
For C/C(C=NNC(=O)CSc1nnc(SCc2ccccc2)s1)=C\c1ccco1 the results were UCH37 DUB inh 6.
CC(C)NCC(O)Cn1c2c(c3ccccc31)CCc1c-2cnn1-c1ccccc1 (stereo not given) was read as NALP3 yeast inh 21, NALP1 inh 22*, Calb FLC -16, UCH37 DUB inh -100, ATG4B inhibitor 7 and ALR inh 89*.
`N#Cc1c(NC(=O)CSc2nc(N)cc(=O)[nH]2)sc2c1CCCCCC2` gave NALP3 yeast inh 10, Calb FLC 9, UCH37 DUB inh 0, ATG4B inhibitor -8 and ALR inh 4.
Cc1nn(-c2ccccc2)c(N2CCCCC2)c1C=NO was read as UCH37 DUB inh 1.
Cc1cc(C(=O)NN=Cc2ccc(-c3cccc(Br)c3)o2)n[nH]1 was read as UCH37 DUB inh -287.
O=C(O)c1cccc(Cn2c(Cl)c(C=NNC(=O)c3ccco3)sc2=O)c1 was read as UCH37 DUB inh 12.
Screening C/C(O)=C\c1nc2ccccc2oc1=O returned NALP3 yeast inh 39, NALP1 inh 9, Calb FLC 0, ATG4B inhibitor -2 and ALR inh 95*.
For COc1cc(/C=N/NC(=O)CN(Cc2ccco2)S(=O)(=O)c2ccccc2)ccc1O the results were NALP3 yeast inh 9, NALP1 inh -8, Calb FLC -9, ATG4B inhibitor -15 and ALR inh 100*.
COc1ccc(OC)c(C=NNC(=O)c2cc[n+](Cc3ccccc3)cc2)c1 was read as UCH37 DUB inh -17.
COc1ccc(N2CCN(CC(O)c3c[nH]c4ccc(OC)cc34)CC2C)cc1 (stereo not given) was read as NALP3 yeast inh 12, NALP1 inh 20, Calb FLC -6, UCH37 DUB inh -5, ATG4B inhibitor -7 and ALR inh 100*.
Screening CC(C)C(=O)c1cn(CC(=O)O)c2ccccc12 returned NALP3 yeast inh -3, NALP1 inh 26*, Calb FLC -1, UCH37 DUB inh -2, ATG4B inhibitor -3 and ALR inh -4.
`CC(=NNC(=O)Cc1c(C)[nH][nH]c1=O)c1ccc2ccccc2c1` gave UCH37 DUB inh 5.
`ClCc1csc(-c2ccc(Cl)cc2)n1` gave NALP3 yeast inh -4, NALP1 inh 36, Calb FLC -26, UCH37 DUB inh 6, ATG4B inhibitor 6 and ALR inh 98*.
For Cc1cnc([N+](=O)[O-])n1CCOC(=O)NC(=O)c1ccccc1 the results were NALP3 yeast inh 3, NALP1 inh 14, Calb FLC 3, UCH37 DUB inh 4, ATG4B inhibitor -12 and ALR inh -6.
For Cc1ccc(-c2nnc(Nc3cccc(O)c3)c3ccccc23)cc1S(=O)(=O)NCCO the results were NALP3 yeast inh 11, NALP1 inh -3, Calb FLC 1, UCH37 DUB inh 3, ATG4B inhibitor -37 and ALR inh 64.
Screening O=C(Nc1ccc(Cl)cc1)c1ccc2c(=O)n3c(nc2c1)CCCCC3 returned NALP3 yeast inh 28, NALP1 inh -8, Calb FLC 15, UCH37 DUB inh -11 and ATG4B inhibitor -3.
`Cc1nccn1CC(=O)c1ccc(O)c(O)c1` gave NALP3 yeast inh 5, UCH37 DUB inh 2, ATG4B inhibitor 0 and ALR inh 87*.
CN(C)c1ccc(CC2C(=O)Nc3ccccc32)cc1 (stereo not given) was read as NALP3 yeast inh 11, NALP1 inh 0, Calb FLC 10, UCH37 DUB inh 7, ATG4B inhibitor 2 and ALR inh 98*.
Screening COc1ccc(NC2CCCN(C(=O)c3cn(C)c4ccccc34)C2)cc1 (stereo not given) returned NALP3 yeast inh 13, NALP1 inh 5, Calb FLC -13, UCH37 DUB inh 0, ATG4B inhibitor 4 and ALR inh 99*.
`Oc1cccc(/C=N/N2CCCCC2)c1O` gave NALP3 yeast inh 16, NALP1 inh -10, Calb FLC -1, ATG4B inhibitor 3 and ALR inh 99*.
For COc1ccc(-c2csc(N3CCN(C(=O)c4ccco4)CC3)n2)cc1 the results were NALP3 yeast inh 14, NALP1 inh -19, Calb FLC 5, UCH37 DUB inh 6, ATG4B inhibitor 7 and ALR inh 64.
`CCOC(=O)N1CCN(c2c(NCCCN(CC)c3cccc(C)c3)c(=O)c2=O)CC1` gave NALP3 yeast inh 16, NALP1 inh 14, Calb FLC -5, UCH37 DUB inh 2, ATG4B inhibitor -3 and ALR inh 99*.
